Test results as given in ChEMBL document CHEMBL4316619 (Bioorg Med Chem Lett, 2019).
Active and inactive are the calls of the source. The calls are words filed in the database; no cut-off is given here.

Tests used:
Influenza A virus [1] = experiment: Antiviral activity against Influenza A virus A/PR/8/34 (H1N1) infected in MDCK cells assessed as fold reduction in virus titer at 10 uM measured after 48 hrs by hemagglutination assay relative to control; format: functional, A/Puerto Rico/8/1934(H1N1)
How it was run: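 MDCK cells were infected with A/PR/8/34 (H1N1) at MOI 0.1 and incubated with compound for 48 h. Supernatant virus was then quantified by hemagglutination assay and standard TCID50 analysis. The single-concentration screen used 10 μM and reports fold reduction in titer. Dose-response runs used triplicate cultures, with percent titer decrease back-calculated from TCID50.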

MDCK = experiment: Cytotoxicity against MDCK cells assessed as reduction in cell viability measured after 48 hrs by CellTiter Glo assay; format: cell-based, Canis lupus familiaris; settings: dog
How it was run: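 MDCK cells were incubated with compound under the conditions of the 48 h replication assay. Cytotoxicity was read with the CellTiter-Glo ATP viability assay. Follow-up viability testing used 5, 10, 50 and 100 μM.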

[2] = Cytotoxicity against MDCK cells assessed as reduction in cell viability measured on day 5 by Celltiter-Glo luminescence assay; format: cell-based, Canis lupus familiaris; settings: dog, MDCK cells
How it was run: (§1)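 MDCK cells were infected with seasonal influenza A strains through NIAID resources and scored for protection from virus-induced cell death. Compounds were tested at four concentrations (0.8, 4, 20, 100 μM). EC50/EC90 (reduction of viral cell death) and CC50 (reduction of cell viability) were derived in μM, and SI50 = CC50/EC50.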

Influenza A virus [3] = experiment: Antiviral activity against Influenza A virus (A/California/7/2009(H1N1)) infected in MDCK cells assessed as reduction in virus-induced cytopathic effect measured on day 5 by Celltiter-Glo luminescence assay; format: functional, organism-based; settings: 120 h; how it was run: as §1
Influenza B virus = experiment: Antiviral activity against Influenza B virus (B/Brisbane/60/2008) infected in MDCK cells assessed as reduction in virus-induced cytopathic effect measured on day 5 by Celltiter-Glo luminescence assay; format: functional, organism-based
Influenza A virus H3N2 = experiment: Antiviral activity against Influenza A virus (A/Brisbane/10/2007(H3N2)) infected in MDCK cells assessed as reduction in virus-induced cytopathic effect measured on day 5 by Celltiter-Glo luminescence assay; format: functional, organism-based; settings: 120 h; how it was run: as §1
[4] = Stability of the compound in mouse liver microsomes assessed as parent compound remaining measured immediately; format: ADME, Microsome; settings: read-out: Stability
How it was run: (§2)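 Mouse liver microsomes; percent parent compound remaining measured at 0, 15 and 30 min.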

[5] = Stability of the compound in mouse liver microsomes assessed as parent compound remaining measured after 30 mins; format: ADME, Microsome; settings: read-out: Stability; how it was run: as §2
[6] = target: Non-structural protein 1 (Influenza A virus (strain A/Puerto Rico/8/1934 H1N1)) (UniProt P03496); experiment: Inhibition of Influenza A virus A/PR/8/34 (H1N1) NS1 expressed in 293 cells assessed as increase in poly(I:C)-induced IFN-beta reporter activity treated 16 hrs […] measured after 24 hrs by luciferase reporter gene assay; format: cell-based; settings: Influenza A virus (A/Puerto Rico/8/1934(H1N1))
Chain of Non-structural protein 1 (Influenza A virus (strain A/Puerto Rico/8/1934 H1N1)) (P03496 whole entry): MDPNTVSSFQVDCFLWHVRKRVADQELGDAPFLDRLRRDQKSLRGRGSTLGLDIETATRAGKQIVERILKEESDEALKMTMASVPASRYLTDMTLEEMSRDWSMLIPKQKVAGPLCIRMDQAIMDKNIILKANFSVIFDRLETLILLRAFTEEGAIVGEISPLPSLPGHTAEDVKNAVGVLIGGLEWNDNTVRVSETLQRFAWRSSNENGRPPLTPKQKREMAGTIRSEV
How it was run: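 293 cells co-transfected with a human IFN-β promoter-driven firefly luciferase reporter and NS1 expression constructs. At 16 h post-transfection, poly(I:C) 50 μg/mL plus compound (20 μM) or 1% DMSO added for a further 24 h; luciferase read by luminometer. Untransfected cells serve as baseline.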

[7] = Stability of the compound in mouse liver microsomes assessed as parent compound remaining measured after 15 mins; format: ADME, Microsome; settings: read-out: Stability; how it was run: as §2
Saccharomyces cerevisiae = experiment: Effect on growth of Yeast 9526-6-2 harboring pYES at 50 uM measured up to 60 hrs; format: organism-based; settings: in vivo
How it was run: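 Control yeast carrying empty pYES and NS1-expressing NS1-pYES strain grown with DMSO or compound at 50 μM. Growth measured as OD600 at 22, 42 and 60 h.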

[8] = Aqueous kinetic solubility of the compound; format: physicochemical; settings: buffer
Influenza A virus [9] = experiment: Effect on NS1 protein expression in Influenza A virus A/PR/8/34 (H1N1) infected in MDCK cells at 20 uM by Western blot analysis; format: functional, organism-based; settings: A/Puerto Rico/8/1934(H1N1)
How it was run: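 MDCK cells, uninfected or infected with A/PR/8/34, treated with DMSO or compound at 20 μM. NS1 protein detected by Western blot, with α-tubulin as loading control.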

[10] = target: Non-structural protein 1 (Influenza A virus (strain A/Puerto Rico/8/1934 H1N1)) (UniProt P03496); experiment: Inhibition of NS1 in Influenza A virus A/PR/8/34 (H1N1) infected in MDCK cells assessed as restoration of protein-induced reduction in IFN-beta mRNA expression at 20 uM measured after 6 hrs by RT-PCR analysis; format: cell-based; settings: Influenza A virus (A/Puerto Rico/8/1934(H1N1))
How it was run: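 MDCK cells infected with A/PR/8/34 at MOI 2 and incubated 6 h with compound at 20 μM. Cells harvested; IFN-β and β-actin mRNA detected by RT-PCR. Poly(I:C) lane serves as positive control for IFN-β induction.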

[11] = target: Luciferin 4-monooxygenase (Photinus pyralis) (UniProt P08659); experiment: Effect on firefly luciferase activity expressed in 293 cells at 50 uM by luminescence assay; format: cell-based
Chain of Luciferin 4-monooxygenase (Photinus pyralis) (P08659 whole entry): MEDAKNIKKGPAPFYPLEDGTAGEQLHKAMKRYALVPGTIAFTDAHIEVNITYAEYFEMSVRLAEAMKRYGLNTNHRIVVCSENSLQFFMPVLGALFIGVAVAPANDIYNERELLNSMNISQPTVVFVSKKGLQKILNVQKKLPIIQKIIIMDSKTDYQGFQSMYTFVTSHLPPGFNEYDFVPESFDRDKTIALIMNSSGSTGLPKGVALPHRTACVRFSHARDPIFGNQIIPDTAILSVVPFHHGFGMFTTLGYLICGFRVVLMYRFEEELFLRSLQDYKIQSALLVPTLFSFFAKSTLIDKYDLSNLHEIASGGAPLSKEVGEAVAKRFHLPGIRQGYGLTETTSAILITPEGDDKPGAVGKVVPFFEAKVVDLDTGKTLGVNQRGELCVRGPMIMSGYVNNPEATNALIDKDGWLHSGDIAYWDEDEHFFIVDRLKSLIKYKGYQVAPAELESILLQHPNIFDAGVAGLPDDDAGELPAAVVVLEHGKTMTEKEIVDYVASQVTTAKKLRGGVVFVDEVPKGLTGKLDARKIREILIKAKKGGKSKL

[12] = Apparent permeability across apical to basolateral side in human Caco2 cells measured after 2 hrs; format: ADME, cell-based; settings: caco-2, 2 h
How it was run: (§3)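 Permeability was measured across Caco-2 monolayers in both directions, apical to basolateral and basolateral to apical. […] Runs were done with and without 3% BSA, and mass recovery (%) was reported for each direction. Efflux ratio = Papp B→A / Papp A→B.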

[13] = Apparent permeability across basolateral to apical side in human Caco2 cells measured after 2 hrs; format: ADME, cell-based; settings: caco-2, 2 h; how it was run: as §3

Row | SMILES | fold change (FC) (Influenza A virus [1]) | Activity (MDCK) | further results
1 | COc1ccc(-c2ccnc3c2c(C)nn3-c2ccc(F)cc2)cc1OC | 2 | Non-Toxic | –
2 | COc1cc(-c2ccnc3c2c(C)nn3-c2ccc(F)cc2)ccc1O | 2 | Non-Toxic | –
3 | COc1cc(-c2c(C#N)c(N)nc3c2c(C)nn3-c2ccc(C)cc2)cc(OC)c1OC | 32 | Non-Toxic | –
4 | COc1cc(-c2c(C#N)c(N)nc3c2c(C)nn3-c2ccc(Cl)cc2)cc(OC)c1OC | 0 | Non-Toxic | –
5 | COc1cc(-c2c(C#N)c(O)nc3c2c(C)nn3-c2ccccc2)cc(OC)c1OC | 16 | Non-Toxic | –
6 | COc1cc(-c2c(C#N)c(N)nc3c2c(C)nn3-c2ccc(F)cc2)cc(OC)c1OC | 0 | Non-Toxic | CC50 at 5 day [2]: 0.87 to 6 µM; EC50 (Influenza A virus [3]): 18.3 µM; EC90 (Influenza A virus [3]): 42.4 µM; Activity (Influenza B virus): inactive; EC50 (Influenza A virus H3N2): > 50 µM; EC90 (Influenza A virus H3N2): > 50 µM
7 | COc1cc(-c2c(C#N)c(N)nc3c2c(C)nn3-c2ccccc2)cc(OC)c1OC | 16 | Non-Toxic | –
8 | COc1ccc(-c2c3c(C)nn(-c4ccccc4)c3nc3[nH]c(=O)[nH]c(=O)c23)cc1OC | 4 | Non-Toxic | –
9 | COc1ccc(-c2c(C#N)c(N)nc3c2c(C)nn3-c2ccccc2)cc1OC | 2 | Non-Toxic | –
10 | COc1cc(-c2c(C#N)c(N)nc3c2c(C)nn3-c2ccc(Cl)cc2)ccc1O | 32 | Non-Toxic | –
11 | COc1cccc(-c2ccnc3c2c(C)nn3-c2ccc(F)cc2)c1 | 4 | Toxic | –
12 | COc1ccc(-c2c(C#N)c(O)nc3c2c(C)nn3-c2ccccc2)cc1OC | 2 | Non-Toxic | –
13 | COc1cc(-c2c(C#N)c(N)nc3c2c(C)nn3-c2ccc(C)cc2)ccc1O | 4 | Non-Toxic | –
14 | COc1cc(-c2c(C#N)c(N)nc3c2c(C)nn3-c2ccc(F)cc2)ccc1O | 256 | Non-Toxic | remaining at 0 min [4]: 100%; remaining at 0.5 h [5]: 60%; CC50 at 5 day [2]: 24.7 to 48.3 µM; EC50 (Influenza A virus [3]): 2.1 µM; EC90 (Influenza A virus [3]): 4.6 µM; inhibition [6]: Active; remaining at 0.25 h [7]: 74%; Activity (Influenza B virus): inactive; Activity (Saccharomyces cerevisiae): Non-Toxic; EC50 (Influenza A virus H3N2): 10.1 µM; EC90 (Influenza A virus H3N2): > 50 µM; Kinetic_solubility [8]: 3 µM; Activity (Influenza A virus [9]): inactive; inhibition [10]: Active; Activity [11]: inactive
15 | Cc1nn(-c2ccccc2)c2nc(N)c(C#N)c(-c3ccc(O)c(O)c3)c12 | 32 | Non-Toxic | –
16 | COc1ccc(-c2c(C#N)c(O)nc3c2c(C)nn3-c2ccc(F)cc2)cc1OC | 0 | Non-Toxic | –
17 | COc1ccc(-c2c(C#N)c(N)nc3c2c(C)nn3-c2ccc(F)cc2)cc1OC | 2 | Non-Toxic | –
18 | COc1cc(-c2c(C#N)c(N)nc3c2c(C)nn3-c2ccc(C)c(C)c2)ccc1O | 4 | Non-Toxic | –
19 | Cc1ccc(-n2nc(C)c3c(-c4ccc(O)c(O)c4)c(C#N)c(N)nc32)cc1C | 256 | Non-Toxic | remaining at 0 min [4]: 100%; remaining at 0.5 h [5]: 64%; CC50 at 5 day [2]: 24.5 to 39.3 µM; EC50 (Influenza A virus [3]): 1.2 µM; EC90 (Influenza A virus [3]): 3.4 µM; inhibition [6]: Active; remaining at 0.25 h [7]: 78%; Activity (Influenza B virus): inactive; Activity (Saccharomyces cerevisiae): Non-Toxic; EC50 (Influenza A virus H3N2): > 50 µM; EC90 (Influenza A virus H3N2): > 50 µM; Kinetic_solubility [8]: 11.6 µM; Activity (Influenza A virus [9]): inactive; inhibition [10]: Active; Activity [11]: inactive
20 | Cc1nn(-c2ccccc2)c2nc3[nH]c(=O)[nH]c(=O)c3c(-c3ccc4c(c3)OCO4)c12 | 4 | Non-Toxic | –

Row | SMILES | fold change (FC) (Influenza A virus [1]) | Activity (MDCK) | further results
21 | COc1cc(-c2c(C#N)c(N)nc3c2c(C)nn3-c2ccccc2)ccc1O | 32 | Non-Toxic | –
22 | Cc1ccc(-n2nc(C)c3c(-c4ccc(O)c(O)c4)c(C#N)c(N)nc32)cc1 | 64 | Non-Toxic | –
23 | COc1ccc(-c2c3c(C)nn(-c4ccccc4)c3nc3[nH]c(=O)[nH]c(=O)c23)cc1O | 2 | Non-Toxic | –
24 | COc1cc(-c2ccnc3c2c(C)nn3-c2ccccc2)ccc1O | 2 | Non-Toxic | –
25 | COc1cc(-c2c(C(=O)O)cnc3c2c(C)nn3-c2ccc(F)cc2)ccc1O | 4 | Non-Toxic | –
26 | COc1cc(-c2c3c(C)nn(-c4ccccc4)c3nc3[nH]c(=O)[nH]c(=O)c23)ccc1O | 2 | Non-Toxic | –
27 | COc1cccc(-n2nc(C)c3c(-c4ccc(O)c(OC)c4)ccnc32)c1 | 0 | Non-Toxic | –
28 | COc1ccc(-n2nc(C)c3c(-c4ccc(O)c(OC)c4)ccnc32)cc1 | 32 | Non-Toxic | –
29 | COc1ccc(-c2c(C#N)c(N)nc3c2c(C)nn3-c2ccc(Cl)cc2)cc1OC | 0 | Non-Toxic | –
30 | CCOC(=O)c1cnc2c(c(C)nn2-c2ccc(F)cc2)c1-c1ccc(O)c(OC)c1 | 16 | Non-Toxic | –
31 | COc1cc(-c2ccnc3c2c(C)nn3-c2cccc(F)c2)ccc1O | 0 | Non-Toxic | –
32 | COc1cc(-c2c3c(C)nn(-c4ccccc4)c3nc3[nH]c(=O)[nH]c(=O)c23)cc(OC)c1O | 4 | Non-Toxic | –
33 | Cc1nn(-c2ccc(Cl)cc2)c2nc(N)c(C#N)c(-c3ccc(O)c(O)c3)c12 | 256 | Non-Toxic | remaining at 0 min [4]: 100%; remaining at 0.5 h [5]: 90%; CC50 at 5 day [2]: 20.4 to 31.9 µM; EC50 (Influenza A virus [3]): > 50 µM; EC90 (Influenza A virus [3]): > 50 µM; inhibition [6]: Active; remaining at 0.25 h [7]: 93%; Activity (Influenza B virus): inactive; Activity (Saccharomyces cerevisiae): Non-Toxic; Papp [12]: 0.34 ×10⁻⁶ cm/s; EC50 (Influenza A virus H3N2): > 50 µM; EC90 (Influenza A virus H3N2): > 50 µM; Kinetic_solubility [8]: 1.9 µM; Activity (Influenza A virus [9]): inactive; inhibition [10]: Active; Papp [13]: 2.64 ×10⁻⁶ cm/s; Activity [11]: inactive
34 | COc1cc(-c2c(C#N)c(O)nc3c2c(C)nn3-c2ccccc2)ccc1O | 16 | Non-Toxic | –
35 | COc1ccc(-c2c(C#N)c(N)nc3c2c(C)nn3-c2ccc(C)cc2)cc1OC | 0 | Non-Toxic | –
36 | NC(=O)c1ncn([C@@H]2O[C@H](CO)[C@@H](O)[C@H]2O)n1 [RIBAVIRIN] | – | – | EC50 (Influenza A virus [3]): 2.2 µM; EC90 (Influenza A virus [3]): 3.5 µM; EC50 (Influenza A virus H3N2): 28.8 µM; EC90 (Influenza A virus H3N2): 34.9 µM
37 | Cc1nn(-c2ccc(F)cc2)c2nc(N)c(C#N)c(-c3ccc(O)c(O)c3)c12 | 16 | Non-Toxic | –
38 | COc1cc(-c2c(C#N)c(N)nc3c2c(C)nn3-c2ccc(C)c(C)c2)cc(OC)c1OC | 0 | Non-Toxic | –
39 | O=C(NCCCc1ccccc1)c1ccccc1O | – | – | inhibition [10]: Active
